From ChEMBL document CHEMBL1208737, “Synthesis and in vitro evaluation of N-alkyl-3-hydroxy-3-(2-imino-3-methyl-5-oxoimidazolidin-4-yl)indolin-2-one analogs as potential anticancer agents” (2010)

Key:
Type in all cases: functional
MDA-MB-435 = assay: Growth inhibition of human MDA-MB-435 cells by sulforhodamine B assay
Procedure, shortened: (§1)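 Five-dose response testing across a 57-line human tumour panel (leukemia, non-small cell lung, colon, CNS, melanoma, ovarian, renal, prostate, breast), done after a single-dose primary screen run per the NCI method. Effect plotted against log10 molar drug concentration for each cell line. GI50 is the concentration giving a 50% reduction in net protein increase versus control cells.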

SK-MEL-2 = assay: Growth inhibition of human SK-MEL-2 cells by sulforhodamine B assay; procedure, shortened: as §1
SK-MEL-28 = assay: Growth inhibition of human SK-MEL-28 cells by sulforhodamine B assay; procedure, shortened: as §1
SK-MEL-5 = assay: Growth inhibition of human SK-MEL-5 cells by sulforhodamine B assay; procedure, shortened: as §1
UACC-257 = assay: Growth inhibition of human UACC257 cells by sulforhodamine B assay
Procedure, shortened: (§2)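 Part of a 57-line human tumour cell panel run at five doses. Growth effect was plotted against log10 molar drug concentration for each cell line. GI50 is the concentration giving a 50% reduction in net protein increase relative to untreated control cells, read from the dose-response curve.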

UACC-62 = assay: Growth inhibition of human UACC62 cells by sulforhodamine B assay; procedure, shortened: as §2
IGROV-1 = assay: Growth inhibition of human IGROV1 cells by sulforhodamine B assay; procedure, shortened: as §1
OVCAR-3 = assay: Growth inhibition of human OVCAR-3 cells by sulforhodamine B assay; procedure, shortened: as §1
OVCAR-4 = assay: Growth inhibition of human OVCAR4 cells by sulforhodamine B assay; procedure, shortened: as §1
OVCAR-5 = assay: Growth inhibition of human OVCAR5 cells by sulforhodamine B assay; procedure, shortened: as §1
OVCAR-8 = assay: Growth inhibition of human OVCAR8 cells by sulforhodamine B assay; procedure, shortened: as §1
NCI/ADR-RES = assay: Growth inhibition of human NCI/ADR-RES cells by sulforhodamine B assay; procedure, shortened: as §1
SK-OV-3 = assay: Growth inhibition of human SKOV3 cells by sulforhodamine B assay; procedure, shortened: as §1
786-0 = assay: Growth inhibition of human 786-0 cells by sulforhodamine B assay; procedure, shortened: as §1
A498 = assay: Growth inhibition of human A498 cells by sulforhodamine B assay; procedure, shortened: as §1
ACHN = assay: Growth inhibition of human ACHN cells by sulforhodamine B assay; procedure, shortened: as §1
CAKI-1 = assay: Growth inhibition of human Caki1 cells by sulforhodamine B assay; procedure, shortened: as §1
RXF 393 = assay: Growth inhibition of human RXF393 cells by sulforhodamine B assay; procedure, shortened: as §1
SN12C = assay: Growth inhibition of human SN12C cells by sulforhodamine B assay; procedure, shortened: as §1
TK-10 = assay: Growth inhibition of human TK10 cells by sulforhodamine B assay; procedure, shortened: as §2
UO-31 = assay: Growth inhibition of human UO31 cells by sulforhodamine B assay; procedure, shortened: as §2
PC-3 = assay: Growth inhibition of human PC3 cells by sulforhodamine B assay; procedure, shortened: as §1
DU-145 = assay: Growth inhibition of human DU145 cells by sulforhodamine B assay; procedure, shortened: as §1
MCF7 = assay: Growth inhibition of human MCF7 cells by sulforhodamine B assay; procedure, shortened: as §1
MDA-MB-231 = assay: Growth inhibition of human MDA-MB-231 cells by sulforhodamine B assay; procedure, shortened: as §1
[1] = Growth inhibition of human Hs 578T cells by sulforhodamine B assay; procedure, shortened: as §1
BT-549 = assay: Growth inhibition of human BT549 cells by sulforhodamine B assay; procedure, shortened: as §1
T47D = assay: Growth inhibition of human T47D cells by sulforhodamine B assay; procedure, shortened: as §2
MDA-MB-468 = assay: Growth inhibition of human MDA-MB-468 cells by sulforhodamine B assay; procedure, shortened: as §1
[2] = read-out: LC50 (the source's name)

## COc1ccc(CN2C(=O)C(O)(C3C(=O)NC(=N)N3C)c3cc(Cl)ccc32)cc1 (stereo not drawn)
MDA-MB-435
  GI50: 6.12 µM
MDA-MB-435; [2]
  CC50: 93.1 µM
SK-MEL-2
  GI50: 10.4 µM
SK-MEL-2; [2]
  CC50: 96 µM
SK-MEL-28
  GI50: 50.3 µM
SK-MEL-28; [2]
  CC50: > 100 µM
SK-MEL-5
  GI50: 22.6 µM
SK-MEL-5; [2]
  CC50: > 100 µM
UACC-257
  GI50: 1.43 µM
  LC50: 19.4 µM
UACC-62
  GI50: 23.4 µM
UACC-62; [2]
  CC50: > 100 µM
IGROV-1
  GI50: 2.59 µM
IGROV-1; [2]
  CC50: > 100 µM
OVCAR-3
  GI50: 2.08 µM
OVCAR-3; [2]
  CC50: 11.5 µM
OVCAR-4
  GI50: 5.52 µM
OVCAR-4; [2]
  CC50: > 100 µM
OVCAR-5
  GI50: 34.9 µM
OVCAR-5; [2]
  CC50: > 100 µM
OVCAR-8
  GI50: 1.35 µM
OVCAR-8; [2]
  CC50: 17.2 µM
NCI/ADR-RES
  GI50: 1.88 µM
NCI/ADR-RES; [2]
  CC50: 36.5 µM
SK-OV-3
  GI50: 30.1 µM
SK-OV-3; [2]
  CC50: > 100 µM
786-0
  GI50: 3.44 µM
786-0; [2]
  CC50: 43 µM
A498
  GI50: 34.5 µM
A498; [2]
  CC50: > 100 µM
ACHN
  GI50: 20.4 µM
ACHN; [2]
  CC50: > 100 µM
CAKI-1
  GI50: 1.98 µM
CAKI-1; [2]
  CC50: > 100 µM
RXF 393
  GI50: 6.29 µM
RXF 393; [2]
  CC50: > 100 µM
SN12C
  GI50: 5.94 µM
SN12C; [2]
  CC50: > 100 µM
TK-10
  GI50: 4.11 µM
TK-10; [2]
  CC50: > 100 µM
UO-31
  GI50: 4.15 µM
UO-31; [2]
  CC50: > 100 µM
PC-3
  GI50: 4.27 µM
PC-3; [2]
  CC50: > 100 µM
DU-145
  GI50: 3.76 µM
DU-145; [2]
  CC50: 74.6 µM
MCF7
  GI50: 3.22 µM
  LC50 (concentration killing 50% of starting cells): > 100 µM
MDA-MB-231
  GI50: 8.55 µM
MDA-MB-231; [2]
  CC50: > 100 µM
[1]
  GI50: 2.04 µM
[1]; [2]
  CC50: > 100 µM
BT-549
  GI50: 2.98 µM
  LC50: 54.9 µM
T47D
  GI50: 13.5 µM
  LC50: > 100 µM
MDA-MB-468
  GI50: 2.29 µM
  LC50 (concentration causing 50% net cell kill): > 100 µM
